Calpain2 inh: calpain II (pig) inhibition; purified calpain II, fluorogenic peptide substrate, 30 min; inhibition, % at 16 µM; actives 0.37% (n = 220,000);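 active = inhibition above about 50%, limit read from the data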
TNF death inh: TNF-alpha cell death inhibition in Jurkat FADD-/- cells; AID 463075; activation (protection from cell death), % at 10 µM; Jurkat FADD-/- TNF necroptosis rescue, ATP luminescence, 24 h; 0 = TNF only, 100 = no-TNF cells; actives 0.068% (n = 220,000);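 active = activation, meaning protection from cell death, of at least 50% relative to plate controls; inactive = activation below 50%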;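 note: necroptosis triggered by 40 ng/mL TNF-alpha added together with compound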
RBBP9 inh: human RBBP9 hydrolase inhibition. actives 0.2% (n = 220,000). inhibition, % at 7.94 µM. recombinant RBBP9, FP-Rh probe fluorescence polarization. AID 1515;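 active = inhibition above the campaign mean of all tested compounds plus 3 SD, cut at about 14% in these data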;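 note: plate controls were DMSO wells with RBBP9 for no effect and wells lacking RBBP9 protein for full effect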
Target sequence (O75884 whole entry, looked up): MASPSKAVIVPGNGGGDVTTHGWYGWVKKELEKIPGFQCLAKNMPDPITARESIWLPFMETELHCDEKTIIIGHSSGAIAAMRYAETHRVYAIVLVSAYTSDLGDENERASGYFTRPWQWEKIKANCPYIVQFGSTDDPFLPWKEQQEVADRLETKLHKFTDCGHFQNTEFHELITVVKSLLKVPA
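Controls: DMSO-treated enzyme wells and wells lacking RBBP9 | Material: RBBP9 protein | Technique: Fluorescence polarization | Replication: Single well per compound, no replicates | Buffer or medium: Tris-NaCl-Pluronic buffer, pH 8.0 | Timing: 30 min compound preincubation, 45 min probe labeling, 25 °C | Read-out basis: Percent inhibition from mP, scaled between DMSO and no-protein wells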
zVAD death inh: blocks zVAD induced death of L929 cells; L929 zVAD necroptosis rescue, ATP luminescence, 24 h; with zVAD 60 µM; viability rescue, % at 10 µM; actives 0.38% (n = 220,000);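 active = activation, scaled between plate controls, above about 75%, limit read from the data; inactive = activation under that limit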;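 note: 0% = zVAD with DMSO and 100% = DMSO alone without zVAD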
Wee1 degr inh: human Wee1 degradation inhibition, primary screen | reporter increase, % at 5 µM | actives 1.2% (n = 220,000) | HeLa Luc-Wee1K328M stability, luciferase luminescence; 100% = proteasome inhibitor MG132 effect | P30291 | AID 1321;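 active = activation above the mean of all tested compounds plus 3 SD, set per screening run, cut at about 8.8% in these data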;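 note: cells exposed to compound for 20 h before luminescence read; 0% = DMSO alone and 100% = MG132 at 30 µM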
Pf gamet viab: P. falciparum stage V gametocyte viability inhibition. P. falciparum stage V gametocytes, ATP luminescence, 24 h. inhibition, % at 10.9 µM. actives 0.065% (n = 150,000). AID 743093;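 active = inhibition above the mean plus 3 SD of compounds within the control limits, set per campaign, cut at about 38% in these data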;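 note: 0% = DMSO wells and 100% = medium only without gametocytes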
zVAD death conf: confirmed blocker of zVAD induced death in L929 cells. shares compounds with zVAD death inh. L929 zVAD-induced necroptosis rescue, ATP luminescence, 24 h. activation (protection from necroptosis), % at 10 µM. actives 16% (n = 760);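 active = mean protection from necroptosis of at least 50% over duplicate tests; inactive = mean protection below 50%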;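 note: 0% = cells with zVAD alone and 100% = vehicle cells without zVAD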
* = called active by the depositor; . = not tested or not shown. A selection: hits, their analogues and other compounds. The true share with any hit is near 2.1%.

SMILES | Calpain2 inh | TNF death inh | RBBP9 inh | zVAD death inh | Wee1 degr inh | Pf gamet viab | zVAD death conf
N#CC(C#N)=C1C(=O)N(CCN2CCOCC2)c2ccccc21 | -24 | -8 | 0 | 86* | 0 | -11 | 1
CC1=C(C(=O)OCC(C)C)C(c2ccc(F)cc2)NC(=O)N1 (stereo not drawn) | 2 | -4 | 6 | -1 | 1 | . | .
Cc1ccccc1Oc1cc(-n2ncc(Cl)c(Cl)c2=O)ncn1 | -57 | -14 | -7 | 85* | 4 | -23 | 3
Cn1c(SCC(=O)NCC2CCCO2)nnc1-c1ccc(S(=O)(=O)N2CCCC2)cc1 (stereo not drawn) | 12 | 0 | 2 | 3 | 3 | -7 | .
Cn1c(C(=O)NCCCN2CCCCCC2)cc2c(=O)n(C)c3ccccc3c21 | -58 | 3 | -1 | 83* | 0 | . | 39
COc1ccccc1N(C)S(=O)(=O)c1ccc(C(=O)OCC(=O)N(C(C)C)C(C)C)cc1 | -2 | 1 | -2 | 0 | -4 | -26 | .
COCc1c(C#N)c(NCc2cc(OC)c(OC)c(OC)c2)nc(C)c1[N+](=O)[O-] | -2 | 0 | 4 | 0 | 0 | -6 | .
CCOc1cc(/C=N/NC(=O)CNc2ccc(C)cc2)ccc1OC(=O)c1ccccc1 | -49 | -2 | -5 | 0 | -4 | . | .
CC(=O)N(C)c1ccc(NC(=O)Nc2ccccc2C)cc1 | -22 | -3 | -5 | 6 | 3 | -18 | .
Cc1cc(C(=O)N/N=C/c2cccnc2)n[nH]1 | 10 | 39 | -6 | 84* | 4 | -8 | 6
Cc1nc2c(ccc3nc(NC(=O)C4CC4)sc32)s1 | -28 | 1 | -9 | 80* | 3 | -16 | 18
CCCC(=O)Nc1ccc(-c2nc3ncccc3o2)cc1 | . | . | . | . | . | -6 | .
O=C(N/N=C/c1ccc(Cl)cc1Cl)c1cccc(F)c1 | 14 | -9 | -2 | 0 | 1 | . | .
O=C(c1ccco1)N(c1ccccn1)c1ccccn1 | -28 | 0 | -1 | 0 | -3 | 5 | .
CC1CCN(C(=O)c2[nH]cnc2C(=O)NC2CCN(C(=O)OC(C)(C)C)CC2)CC1 | . | . | . | . | . | 4 | .
O=C(/C=C/c1cc([N+](=O)[O-])ccc1OC(F)F)Nc1cccc(OC(F)F)c1 | -16 | 1 | -8 | 7 | 1 | 8 | .
O=S(=O)(CC(CN1CCCCC1)N1CCCCC1)c1ccc2ccccc2c1 (stereo not drawn) | -18 | -5 | -8 | 76* | 1 | -5 | 2
Cc1cc(C(=O)N/N=C/c2ccc(-c3ccccc3Cl)o2)n[nH]1 | -14 | 30 | -5 | 84* | 3 | -5 | 38
CC(C)OC(=O)N(C)c1ccc(C(O)(C(F)(F)F)C(F)(F)F)cc1 | -7 | -2 | 0 | 77* | -1 | . | 9
CCOC(=O)c1c(C)[nH]c(O)c1C=Nc1ccccc1 | 29 | -12 | -7 | 87* | 2 | . | 0
Cc1[nH]c2ccccc2c1/C=N/Nc1ccccn1 | -2 | 35 | -6 | 79* | 5 | 4 | 85*
COc1ccc(-n2nc3cc(C)c(NC(=O)C(C)C)cc3n2)cc1 | -260 | 0 | -2 | 0 | 1 | . | .
CCN(CC)CCc1c(C)[nH]c(C(=O)OCc2ccccc2)c1C | 58* | -1 | -1 | 76* | 0 | . | 38
COc1nc(-c2ccccc2)nc(C)c1CC(=O)O | -19 | -1 | -5 | 13 | 2 | 14 | .
CC(=O)N(C)c1ccc(N=Nc2c(C)[nH]n(-c3ccccc3)c2=O)cc1 | . | . | . | . | . | 5 | .
SMILES | Calpain2 inh | TNF death inh | RBBP9 inh | zVAD death inh | Wee1 degr inh | Pf gamet viab | zVAD death conf
COC(C[C@@H](O)C[C@@H](O)[C@@H](C)OCc1ccccc1)OC | . | . | . | . | . | 6 | .
CC1(C)CC(=O)C2=C(C1)Oc1nc3ccccc3cc1C2C(C#N)C#N (stereo not drawn) | -70 | -12 | -10 | 90* | 0 | 13 | 2
Cc1cccnc1NC(=O)Nc1ccc(F)cc1 | -2 | -1 | -8 | 82* | 2 | . | 3
Cn1nc(N)c2c(-c3ccc(Cl)cc3)c(C#N)c(N)nc21 | 21 | 2 | -2 | 81* | -1 | -2 | 37
Cc1ccc(C(=O)NNS(=O)(=O)c2ccccc2[N+](=O)[O-])cc1 | -25 | -1 | -4 | 1 | 2 | -15 | .
O=C(c1cc2c(s1)CCCCC2)N1CCN(c2ncccn2)CC1 | -26 | -2 | -7 | 0 | -3 | -3 | .
CN(Cc1ccccc1)S(=O)(=O)c1ccc(S(=O)(=O)N2CCN(CCC#N)CC2)cc1 | . | 3 | 9 | 1 | -2 | . | .
O=C(Nc1nccs1)c1ccc(S(=O)(=O)N2CCOCC2)cc1 | 2 | 44 | -8 | 82* | 0 | 16 | 68*
CCOc1ccc(NC(=O)CSC2=NCCN2)cc1 | 20 | -1 | -11 | 5 | 0 | 3 | .
Cc1ccc2c(c1)sc1ncc(NC(=O)c3ccc(F)cc3)c(=O)n12 | -41 | 0 | -4 | 1 | 3 | . | .
COc1cc(NC(=O)COC(=O)CCc2cc(OC)c(OC)c(OC)c2)cc(OC)c1 | -11 | -1 | -5 | -1 | -4 | 9 | .
CCNC(=O)NC(=O)C(C)OC(=O)c1ccc(-n2nc(SC)sc2=S)cc1 (stereo not drawn) | 7 | 3 | 4 | 82* | -1 | . | 39
Cc1ccccc1C(=O)NC1CCCCCCC1 | . | . | . | . | . | -4 | .
COc1cc(NC(=S)Nc2ccccn2)c(OC)cc1Cl | 26 | 1 | -10 | 79* | -2 | 12 | 7
CCCCC(=O)Nc1nc2ccc3nc(C)sc3c2s1 | -17 | 7 | -9 | 46 | 3 | . | .
CCOC(=O)c1ccc(CSC(=N)N)o1 | -3 | -5 | -1 | 25 | 7 | -9 | .
CCOC(=O)c1ccc2[nH]c3c(c2c1)CCCC3O (stereo not drawn) | -12 | 7 | -4 | 76* | -1 | . | 41
CCC(=O)Nc1nc2ccc3sc(C)nc3c2s1 | 27 | -4 | -7 | 79* | -3 | -27 | 8
COC(=O)c1ccc(NC(=O)c2cccc(C)c2[N+](=O)[O-])cc1 | 6 | 4 | -9 | 85* | 3 | 8 | 3
Oc1[nH]c2ccccc2c1/C=N/c1nccs1 | 3 | -4 | -10 | 76* | -3 | -23 | 35
COc1cc(/C=N/NC(=O)c2ccc3ccccc3c2)ccc1Oc1ccc([N+](=O)[O-])cn1 | -62 | 6 | -9 | 76* | 1 | -18 | 4
